Test results as given in ChEMBL document CHEMBL3612041, “Combating highly resistant emerging pathogen Mycobacterium abscessus and Mycobacterium tuberculosis with novel salicylanilide esters and carbamates” (Eur J Med Chem, 2015).
Converted amounts (≈) assume the structure as drawn.

Experiments:
[1] = tested on: Mycobacterium tuberculosis; assay: Antimycobacterial activity against multidrug-resistance Mycobacterium tuberculosis A8 after 28 days by serial dilution method; format: functional; conditions: for MIC: Mycobacterium tuberculosis, A8, 672 h
Procedure, shortened: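 Serial dilution in in-house Sula semisynthetic medium, pH 6.5. Compounds added as DMSO solutions at 10 doses, final 0.05–100 µg/mL. Incubation at 37 °C, 7 days for M. abscessus and 28 days for M. tuberculosis strains. MIC taken as the lowest concentration giving visible growth inhibition, confirmed by CFU on drug-free Löwenstein-Jensen medium after further equal incubation. Repeated at least twice.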

[2] = Selectivity index, ratio of IC50 for human MONO-MAC-6 cells to MIC for multidrug-resistance Mycobacterium tuberculosis A8; format: toxicity; conditions: read-out: Selectivity Index
[3] = tested on: Mycobacterium tuberculosis; assay: Antimycobacterial activity against INH/RIF/rifabutine/streptomycin-resistance Mycobacterium tuberculosis 9449/2006 after 14 days by microbroth dilution method; format: functional; conditions: 9449/2006, 336 h
Procedure, shortened: (§1)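 Micromethod MIC in Sula semisynthetic medium, pH 6.5. Incubation at 37 °C, read at 14 and 21 days. MIC taken as the lowest concentration giving complete inhibition of mycobacterial growth.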

[4] = tested on: Mycobacterium tuberculosis; assay: Antimycobacterial activity against INH/RIF/rifabutine/streptomycin-resistance Mycobacterium tuberculosis 9449/2006 after 21 days by microbroth dilution method; format: functional; conditions: 9449/2006, 504 h; procedure, shortened: as §1
[5] = tested on: Mycobacterium tuberculosis; assay: Antimycobacterial activity against INH/RIF/rifabutine/streptomycin/ethambutol/ofloxacin/gentamicin/amikacin-resistance Mycobacterium tuberculosis Praha 131 after 14 days by microbroth dilution method; format: functional; conditions: Praha 131, 336 h; procedure, shortened: as §1
[6] = tested on: Mycobacterium tuberculosis; assay: Antimycobacterial activity against INH/RIF/rifabutine/streptomycin/ethambutol/ofloxacin/gentamicin/amikacin-resistance Mycobacterium tuberculosis Praha 131 after 21 days by microbroth dilution method; format: functional; conditions: Praha 131, 504 h; procedure, shortened: as §1
[7] = Selectivity index, ratio of IC50 for human MONO-MAC-6 cells to MIC for INH/RIF/rifabutine/streptomycin-resistance Mycobacterium tuberculosis 9449/2006 after 21 days; format: toxicity; conditions: read-out: Selectivity Index
[8] = Selectivity index, ratio of IC50 for human MONO-MAC-6 cells to MIC for INH/RIF/rifabutine/streptomycin/ethambutol/ofloxacin/gentamicin/amikacin-resistance Mycobacterium tuberculosis Praha 131 after 21 days; format: toxicity; conditions: read-out: Selectivity Index

| SMILES | Activity [1] | MIC [1] | selectivity ratio [2] | MIC [3] | MIC [4] | MIC [5] | MIC [6] | selectivity ratio at 504 h [7] | selectivity ratio at 504 h [8] |
| --- | --- | --- | --- | --- | --- | --- | --- | --- | --- |
| CCCNC(=O)Oc1ccc(Cl)cc1C(=O)Nc1ccc(C(=O)c2ccccc2)cc1 | 6 CFU | 11.5 µM (≈ 5.02 µg/mL) | 1.6 | – | – | – | – | – | – |
| O=C(O)c1cnc(Cl)cn1 | – | > 633 µM | – | – | – | – | – | – | – |
| O=C(Nc1ccc(C(F)(F)F)cc1)c1cc(Cl)ccc1O | 0 CFU | 1.6 µM (≈ 0.505 µg/mL) | – | – | – | – | – | – | – |
| O=C(Nc1ccc(C(F)(F)F)cc1)c1cc(Br)ccc1O | 0 CFU | 2.8 µM (≈ 1.01 µg/mL) | 2.7 | – | – | – | – | – | – |
| O=C(NCCCCl)Oc1ccc(Br)cc1C(=O)Nc1ccc(C(=O)c2ccccc2)cc1 | 1 CFU | 1.9 µM (≈ 0.98 µg/mL) | 6.6 | – | – | – | – | – | – |
| O=C(c1ccccc1)c1ccc(NC(=O)c2cc(Br)ccc2O)cc1 | 1 CFU | 12.7 µM (≈ 5.03 µg/mL) | 1.7 | – | – | – | – | – | – |
| O=C(NCCCl)Oc1ccc(Cl)cc1C(=O)Nc1ccc(C(=O)c2ccccc2)cc1 | 21 CFU | 10.9 µM (≈ 4.98 µg/mL) | 3.5 | – | – | – | – | – | – |
| O=C(NCCCl)Oc1ccc(Br)cc1C(=O)Nc1ccc(Cl)c(Cl)c1 | 0 CFU | 2.2 µM (≈ 1.03 µg/mL) | 3.1 | 1 µM (≈ 0.467 µg/mL) | 2 µM (≈ 0.933 µg/mL) | 1 µM (≈ 0.467 µg/mL) | 2 µM (≈ 0.933 µg/mL) | 3.5 | 3.5 |
| O=C(NCCCl)Oc1ccc(Cl)cc1C(=O)Nc1ccc(Cl)c(Cl)c1 | 0 CFU | 2.4 µM (≈ 1.01 µg/mL) | 1.9 | – | – | – | – | – | – |
| O=C(Oc1ccc(Cl)cc1C(=O)Nc1ccc(Cl)c(Cl)c1)c1cnc(Cl)cn1 | 0 CFU | 4.4 µM (≈ 2.01 µg/mL) | 2.3 | 1 µM (≈ 0.457 µg/mL) | 2 µM (≈ 0.914 µg/mL) | 1 µM (≈ 0.457 µg/mL) | 2 µM (≈ 0.914 µg/mL) | 5.1 | 5.1 |
| O=C(NCCCl)Oc1ccc(Br)cc1C(=O)Nc1ccc(C(F)(F)F)cc1 | 9 CFU | 1.1 µM (≈ 0.512 µg/mL) | 8.5 | 1 µM (≈ 0.466 µg/mL) | 2 µM (≈ 0.931 µg/mL) | 1 µM (≈ 0.466 µg/mL) | 2 µM (≈ 0.931 µg/mL) | 4.7 | 4.7 |
| O=C(Oc1ccc(Cl)cc1C(=O)Nc1ccc(Cl)c(Cl)c1)c1cnccn1 | – | – | – | – | 0.25 µM (≈ 0.106 µg/mL) | – | 0.125 µM (≈ 0.0528 µg/mL) | – | – |
| O=C(NCCCCl)Oc1ccc(Br)cc1C(=O)Nc1ccc(C(F)(F)F)cc1 | 0 CFU | 1 µM (≈ 0.48 µg/mL) | 5.7 | 1 µM (≈ 0.48 µg/mL) | 2 µM (≈ 0.959 µg/mL) | 1 µM (≈ 0.48 µg/mL) | 2 µM (≈ 0.959 µg/mL) | 2.9 | 2.9 |
| O=C(NCCCCl)Oc1ccc(Br)cc1C(=O)Nc1ccc(Cl)c(Cl)c1 | 2 CFU | 1 µM (≈ 0.481 µg/mL) | 9.5 | 1 µM (≈ 0.481 µg/mL) | 2 µM (≈ 0.961 µg/mL) | 1 µM (≈ 0.481 µg/mL) | 1 µM (≈ 0.481 µg/mL) | 4.8 | 9.5 |
| O=C(NCCCl)Oc1ccc(Br)cc1C(=O)Nc1ccc(C(=O)c2ccccc2)cc1 | 0 CFU | 20 µM (≈ 10 µg/mL) | 1.2 | – | – | – | – | – | – |
| CCCNC(=O)Oc1ccc(Cl)cc1C(=O)Nc1ccc(Cl)c(Cl)c1 | 2 CFU | 1.3 µM (≈ 0.522 µg/mL) | 5.4 | 1 µM (≈ 0.402 µg/mL) | 1 µM (≈ 0.402 µg/mL) | 1 µM (≈ 0.402 µg/mL) | 1 µM (≈ 0.402 µg/mL) | 7 | 7 |
| O=C(NCCCCl)Oc1ccc(Cl)cc1C(=O)Nc1ccc(Cl)c(Cl)c1 | 1 CFU | 1.2 µM (≈ 0.523 µg/mL) | 2.1 | – | – | – | – | – | – |
| O=C(Oc1ccc(Br)cc1C(=O)Nc1ccc(C(F)(F)F)cc1)c1cnccn1 | – | – | – | – | 0.5 µM (≈ 0.233 µg/mL) | – | 0.5 µM (≈ 0.233 µg/mL) | – | – |
| O=C(Oc1ccc(Br)cc1C(=O)Nc1ccc(Cl)c(Cl)c1)c1cnc(Cl)cn1 | 11 CFU | 2 µM (≈ 1 µg/mL) | 2.9 | – | – | – | – | – | – |
| O=C(NCCCCl)Oc1ccc(Cl)cc1C(=O)Nc1ccc(C(=O)c2ccccc2)cc1 | 0 CFU | 21.3 µM (≈ 10 µg/mL) | 0.8 | – | – | – | – | – | – |
| O=C(Nc1ccc(Cl)c(Cl)c1)c1cc(Cl)ccc1O | 8 CFU | 1.6 µM (≈ 0.507 µg/mL) | 2.3 | – | – | – | – | – | – |
| O=C(Oc1ccc(Br)cc1C(=O)Nc1ccc(C(F)(F)F)cc1)c1cnc(Cl)cn1 | 22 CFU | 2 µM (≈ 1 µg/mL) | 0.6 | 1 µM (≈ 0.501 µg/mL) | 2 µM (≈ 1 µg/mL) | 2 µM (≈ 1 µg/mL) | 2 µM (≈ 1 µg/mL) | 0.6 | 0.6 |
| NNC(=O)c1ccncc1 [ISONIAZID] | 12 CFU | 7.3 µM (≈ 1 µg/mL) | – | – | – | – | – | – | – |
| O=C(c1ccccc1)c1ccc(NC(=O)c2cc(Cl)ccc2O)cc1 | 50 CFU | 14.2 µM (≈ 5 µg/mL) | 3.4 | – | – | – | – | – | – |
| O=C(NCCCCl)Oc1ccc(Cl)cc1C(=O)Nc1ccc(C(F)(F)F)cc1 | 0 CFU | 1.2 µM (≈ 0.522 µg/mL) | 7.3 | 1 µM (≈ 0.435 µg/mL) | 2 µM (≈ 0.87 µg/mL) | 1 µM (≈ 0.435 µg/mL) | 2 µM (≈ 0.87 µg/mL) | 4.4 | 4.4 |
| O=C(NCCCl)Oc1ccc(Cl)cc1C(=O)Nc1ccc(C(F)(F)F)cc1 | 0 CFU | 1.2 µM (≈ 0.505 µg/mL) | 6.3 | 0.5 µM (≈ 0.211 µg/mL) | 1 µM (≈ 0.421 µg/mL) | 1 µM (≈ 0.421 µg/mL) | 2 µM (≈ 0.842 µg/mL) | 7.6 | 3.8 |
| O=C(Oc1ccc(Cl)cc1C(=O)Nc1ccc(C(F)(F)F)cc1)c1cnc(Cl)cn1 | 1 CFU | 1.1 µM (≈ 0.502 µg/mL) | 1 | 1 µM (≈ 0.456 µg/mL) | 2 µM (≈ 0.912 µg/mL) | 1 µM (≈ 0.456 µg/mL) | 1 µM (≈ 0.456 µg/mL) | 0.6 | 1.1 |
| O=C(Oc1ccc(Cl)cc1C(=O)Nc1ccc(C(F)(F)F)cc1)c1cnccn1 | – | – | – | – | 0.5 µM (≈ 0.211 µg/mL) | – | 1 µM (≈ 0.422 µg/mL) | – | – |
| O=C(Nc1ccc(Cl)c(Cl)c1)c1cc(Br)ccc1O | 0 CFU | 2.8 µM (≈ 1.01 µg/mL) | 1.3 | – | – | – | – | – | – |
